Calls of active or inactive are those of the source. No cut-off for these calls is given here.
Experiments:
[1] = molecular target: T1, Protein phosphatase 1A (Mus musculus) (UniProt P49443); assay: Activation of mouse recombinant GST-tagged PP2Calpha assessed as phosphate release using para-Nitrophenyl phosphate substrate
T1 sequence (whole entry): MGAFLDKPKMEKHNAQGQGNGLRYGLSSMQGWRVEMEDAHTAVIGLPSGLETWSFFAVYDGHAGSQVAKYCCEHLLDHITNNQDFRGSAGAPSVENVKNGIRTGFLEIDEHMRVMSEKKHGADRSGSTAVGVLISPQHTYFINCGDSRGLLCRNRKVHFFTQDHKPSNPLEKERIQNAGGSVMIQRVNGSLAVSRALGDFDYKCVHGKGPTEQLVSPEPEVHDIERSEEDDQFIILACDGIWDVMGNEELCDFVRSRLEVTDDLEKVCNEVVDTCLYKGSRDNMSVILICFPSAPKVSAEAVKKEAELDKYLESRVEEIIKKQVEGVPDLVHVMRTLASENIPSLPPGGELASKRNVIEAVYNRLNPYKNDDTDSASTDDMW
Outline: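 Mouse wild-type GST-PP2Cα fusion (1 µg) at rt in 0.1 M Tris-HCl pH 8.0, 2 mM DTT, with varied MnCl₂ or compound. Substrate 5 mM p-nitrophenyl phosphate, 30 min. Stopped with 0.5% SDS, A410. Triplicates, mean ± SD versus concentration.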

[2] = molecular target: T1, Protein phosphatase 1A (Mus musculus); assay: Activation of mouse recombinant GST-tagged PP2Calpha assessed as phosphate release using octapeptide-phosphate substrate RRRRPp-TPA
Outline: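 Mouse wild-type GST-PP2Cα fusion (2 µg) at rt in 0.1 M Tris-HCl pH 8.0, 2 mM DTT, with varied MnCl₂ or compound. Phosphopeptide RRRRPpTPA at 5 µM final, 15 min. Stopped with malachite green, 15 min color, A650. No-enzyme blanks subtracted; triplicates, mean ± SD versus concentration.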

[3] = Activation of PDHP in absence of 5 mM Mn2+
Outline: (§1)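 Triplicate wells. PDHP and PDH incubated 37 °C 30 min. NaF stop, then pyruvate-ADP and NAD/cocarboxylase/CoA mix, 2 min rt. Activity read as absorbance change at 340 nm; data pooled from two experiments with separately synthesized samples.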

[4] = Activation of PDHP in presence of 5 mM Mn2+; outline: as §1

Row | SMILES | Activity [1] | Activity [2] | Activity [3] | Activity [4]
1 | CO[C@@H]1[C@@H](O)[C@@H](O)[C@H](O)[C@H](O)[C@H]1C[C@@H]1O[C@H](CO)[C@H](O)[C@H](O)[C@H]1N | inactive | inactive | inactive | Active
2 | CO[C@@H]1[C@@H](O)[C@@H](O)[C@H](O)[C@H](O)[C@H]1O[C@@H]1O[C@H](CO)[C@H](O)[C@H](O)[C@H]1N | inactive | Active | inactive | Active
3 | CO[C@@H]1[C@@H](O)[C@@H](O)[C@H](O)[C@H](O)[C@H]1C[C@@H]1O[C@H](CO)[C@H](O)[C@H](O)[C@H]1O | inactive | inactive | inactive | inactive

Source: ChEMBL document CHEMBL1156862, “Synthesis of C-glycoside analogues of beta-galactosamine-(1-->4)-3-O-methyl-D-chiro-inositol and assay as activator of protein phosphatases PDHP and PP2Calpha” (Bioorg Med Chem, 2010)
